Activity calls are given as the source filed them.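 How the source made its calls: active means AC50 at or below twice the top valid dose for that sample, with falling signal; inconclusive means flat curve with inhibition of 30 to 70%, or poor fit; inactive means activity in the wrong direction, plus the rest.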
molecular target: Scavenger receptor class B member 1 (Mus musculus) (UniProt Q61009); experiment: SR-BI mediated DiI-HDL lipid uptake blockers – ldlA[mSR-BI] CHO cells, fluorescence plate reader, dry powder, set 8, dose response (AID 602285); details: 3 h
In short: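 Assay system: ldlA[mSR-BI] cells, LDL receptor-deficient CHO line overexpressing murine SR-BI; Buffer or medium: Ham's F12, fatty acid-free BSA, HEPES pH 7.4; Dosing: pin-transferred compound series; Times: 3 h uptake at 37 °C; Measured by: bottom-read DiI fluorescence after PBS washes, excitation 550 nm, emission 595 nm; Controls: DMSO as neutral control, BLT-1 as inhibitor control.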

Chain of Scavenger receptor class B member 1 (Mus musculus) (Q61009 whole entry, looked up): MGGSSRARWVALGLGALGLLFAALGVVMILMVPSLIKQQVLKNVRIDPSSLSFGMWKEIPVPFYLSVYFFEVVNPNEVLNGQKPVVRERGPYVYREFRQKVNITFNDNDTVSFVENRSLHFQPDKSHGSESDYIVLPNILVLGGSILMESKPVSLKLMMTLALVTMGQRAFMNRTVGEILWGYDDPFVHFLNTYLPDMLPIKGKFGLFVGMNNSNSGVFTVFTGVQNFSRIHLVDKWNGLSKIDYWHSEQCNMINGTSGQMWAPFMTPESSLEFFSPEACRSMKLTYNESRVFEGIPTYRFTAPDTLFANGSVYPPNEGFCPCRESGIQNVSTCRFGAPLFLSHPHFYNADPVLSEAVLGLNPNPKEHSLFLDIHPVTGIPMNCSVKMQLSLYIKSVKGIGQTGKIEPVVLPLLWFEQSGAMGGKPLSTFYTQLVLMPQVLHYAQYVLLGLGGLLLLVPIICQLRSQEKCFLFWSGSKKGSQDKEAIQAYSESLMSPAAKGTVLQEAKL

| Structure (SMILES) | AC50 |
| --- | --- |
| C[C@@H]1CN([C@H](C)CO)C(=O)c2cc(NC(=O)Cc3cn(C)c4ccccc34)ccc2O[C@H]1CN(C)Cc1ccc(C(=O)Nc2ccccc2N)cc1 | 1720 nM |
| C[C@@H]1CN([C@H](C)CO)C(=O)c2cc(NC(=O)Cc3cn(C)c4ccccc34)ccc2O[C@H]1CN(C)Cc1ccc2c(c1)OCO2 | 865 nM |
| C[C@@H]1CN([C@H](C)CO)C(=O)c2cc(NC(=O)Cc3cn(C)c4ccccc34)ccc2O[C@H]1CN(C)C(=O)NC1CCCCC1 | 9180 nM |
| C[C@@H]1CN([C@H](C)CO)C(=O)c2cc(NC(=O)Cc3cn(C)c4ccccc34)ccc2O[C@H]1CN(C)C | 17900 nM |
| COc1ccc(NC(=O)N(C)C[C@@H]2Oc3ccc(NC(=O)Cc4cn(C)c5ccccc45)cc3C(=O)N([C@H](C)CO)C[C@H]2C)cc1 | 1750 nM |
| Cc1noc(C)c1S(=O)(=O)Nc1ccc2c(c1)C(=O)N([C@H](C)CO)C[C@@H](C)[C@H](CN(C)S(=O)(=O)c1ccc(Cl)cc1)O2 | 297 nM |
| C[C@@H]1CN([C@H](C)CO)C(=O)c2cc(NC(=O)Cc3cn(C)c4ccccc34)ccc2O[C@H]1CN(C)S(=O)(=O)c1ccc(F)cc1 | 1110 nM |
| O=C(C[C@@H]1CC[C@@H](NC(=O)CC2CC2)[C@H](CO)O1)NCc1ccc(Cl)cc1 | > 70000 nM (inactive) |
| C[C@@H]1CN([C@H](C)CO)C(=O)c2cc(NC(=O)Nc3ccc(F)cc3)ccc2O[C@H]1CN(C)S(=O)(=O)c1ccc(Cl)cc1 | 70.8 nM |
| COc1ccc(CN(C)C[C@@H]2Oc3ccc(NC(=O)CCCN(C)C)cc3C(=O)N([C@H](C)CO)C[C@H]2C)cc1 | > 70000 nM (inactive) |
| C[C@@H]1CN([C@H](C)CO)C(=O)c2cc(NC(=O)CCN3CCOCC3)ccc2O[C@H]1CN(C)S(=O)(=O)c1ccc(Cl)cc1 | 4950 nM |
| C[C@@H]1CN([C@H](C)CO)C(=O)c2cc(NC(=O)CCCN(C)C)ccc2O[C@H]1CN(C)S(=O)(=O)c1ccc(Cl)cc1 | > 70000 nM (inactive) |
| C[C@@H]1CN([C@@H](C)CO)C(=O)c2cc(NC(=O)NC3CCCCC3)ccc2O[C@H]1CN(C)Cc1ccncc1 | 10700 nM |
| C[C@@H]1CN([C@H](C)CO)C(=O)c2cc(NC(=O)Cc3cn(C)c4ccccc34)ccc2O[C@H]1CN(C)S(=O)(=O)c1ccccc1 | 215 nM |

same assay, conditions: 3 h, at 11 µM (top of the series)

| Structure (SMILES) | activity change, negative = inhibition |
| --- | --- |
| C[C@@H]1CN([C@H](C)CO)C(=O)c2cc(NC(=O)Cc3cn(C)c4ccccc34)ccc2O[C@H]1CN(C)Cc1ccc(Cl)c(Cl)c1 | inactive |

same assay, conditions: 3 h, at 35 µM (top of the series)

| Structure (SMILES) | activity change, negative = inhibition |
| --- | --- |
| CC(C)NC(=O)Nc1cccc2c1O[C@@H](CN(C)Cc1ccc(C(F)(F)F)cc1)[C@@H](C)CN([C@@H](C)CO)C2=O | inactive |
| C[C@@H]1CN([C@H](C)CO)S(=O)(=O)c2ccc(C3=CCCCC3)cc2O[C@@H]1CN(C)C(=O)Nc1ccc2c(c1)OCO2 | inactive |
| C[C@@H]1CN([C@H](C)CO)C(=O)c2cc(NC(=O)Nc3ccc(C(F)(F)F)cc3)ccc2O[C@H]1CN(C)S(=O)(=O)c1ccc(Cl)cc1 | inactive |
| C[C@@H]1CN([C@@H](C)CO)C(=O)Cc2cc(NS(=O)(=O)c3cn(C)cn3)ccc2O[C@H]1CN(C)Cc1ccc(Cl)c(Cl)c1 | inactive |
| C[C@@H]1CN([C@H](C)CO)C(=O)c2cc(NC(=O)Nc3ccccc3)ccc2O[C@H]1CN(C)S(=O)(=O)c1ccc(Cl)cc1 | inactive |
| C[C@@H]1CN([C@H](C)CN(C)C)C(=O)c2cc(NC(=O)Cc3cn(C)c4ccccc34)ccc2O[C@H]1CN(C)S(=O)(=O)c1ccc(Cl)cc1 | inactive |
| CO[C@@H]1CN(C)C(=O)c2ccc(NC(=O)C3CC3)cc2OC[C@@H](C)N(Cc2ccncc2)C[C@H]1C | inactive |
| CNC[C@@H]1OCCCC[C@@H](C)Oc2ccc(NS(=O)(=O)c3ccc(Cl)cc3)cc2C(=O)N([C@H](C)CO)C[C@H]1C | inactive |
| C[C@H](CO)N1C[C@H](C)[C@H](CN(C)S(=O)(=O)c2ccc(Cl)cc2)Oc2ccc(NC(=O)Cc3cn(C)c4ccccc34)cc2C1=O | inactive |
| Cc1ccccc1-c1ccc2c(c1)O[C@H](CN(C)C(=O)Nc1ccc(F)cc1)[C@H](C)CN([C@H](C)CO)S2(=O)=O | inactive |
| CCCNC(=O)N(C)C[C@@H]1Oc2cc(-c3cncnc3)ccc2S(=O)(=O)N([C@@H](C)CO)C[C@@H]1C | inactive |
| C[C@@H]1CN([C@H](C)CO)C(=O)c2cc(NC(=O)Cc3cn(C)c4ccccc34)ccc2O[C@H]1CN(C)Cc1ccc(Oc2ccccc2)cc1 | inactive |
| C[C@@H]1CN([C@@H](C)CO)C(=O)Cc2cc(NS(=O)(=O)c3cn(C)cn3)ccc2O[C@@H]1CN(C)Cc1ccc(Cl)c(Cl)c1 | inactive |
| C[C@@H]1CN([C@H](C)CO)C(=O)c2cc(NC(=O)Cc3cn(C)c4ccccc34)ccc2O[C@H]1CN(C)Cc1ccc(-c2ccccc2)cc1 | inactive |
| Cc1noc(C)c1S(=O)(=O)N(C)C[C@H]1Oc2c(NC(=O)c3nc4ccccc4s3)cccc2C(=O)N([C@H](C)CO)C[C@H]1C | inactive |
| C[C@@H]1CN([C@H](C)CO)C(=O)c2cc(NS(=O)(=O)c3ccc(Cl)cc3)ccc2O[C@H]1CN(C)S(=O)(=O)c1ccc(Cl)cc1 | inactive |

Source: PubChem BioAssay AID602285 (Broad Institute, 2012)
